Shown are actives, neighbours in structure and some others; about 2.5% of the full set was active somewhere.
AF4-AF9 inh – blocks AF4 peptide binding to human AF9 | actives 0.47% (n = 350,000) | AID 651704 | P42568 | AlphaScreen, biotin-AF4 peptide binding to FLAG-AF9 | inhibition, % at 10 µM;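 active means every replicate reaching a set inhibition limit, whatever the replicate mean, cut at about 25% in these data; inconclusive means mean inhibition reaches that limit but some replicates miss it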;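 further: 0% = plate neutral control median and 100% = total signal loss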
Target sequence (P42568 whole entry, looked up): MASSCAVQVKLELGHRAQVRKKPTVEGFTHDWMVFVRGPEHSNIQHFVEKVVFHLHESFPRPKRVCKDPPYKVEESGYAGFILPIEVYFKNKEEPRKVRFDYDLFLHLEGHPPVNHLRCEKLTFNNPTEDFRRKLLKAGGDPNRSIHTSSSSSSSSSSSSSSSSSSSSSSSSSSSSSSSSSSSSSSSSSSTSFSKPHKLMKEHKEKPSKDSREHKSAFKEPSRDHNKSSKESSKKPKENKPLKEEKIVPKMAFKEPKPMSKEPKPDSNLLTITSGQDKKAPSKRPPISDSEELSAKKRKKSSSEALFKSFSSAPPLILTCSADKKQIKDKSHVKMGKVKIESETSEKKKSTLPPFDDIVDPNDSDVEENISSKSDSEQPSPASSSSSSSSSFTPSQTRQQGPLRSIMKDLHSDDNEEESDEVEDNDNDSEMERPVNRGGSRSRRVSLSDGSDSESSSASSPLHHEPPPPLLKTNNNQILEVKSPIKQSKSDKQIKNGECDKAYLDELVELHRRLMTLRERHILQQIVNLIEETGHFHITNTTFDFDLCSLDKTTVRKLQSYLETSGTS
PAX8 inh HTS – lowers PAX8-driven luciferase in RMG-I cells. RMG-I TPO-luciferase reporter, SteadyGlo, 24 h. actives 1.2% (n = 360,000). inhibition, % at 12.6 µM;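 active means mean replicate inhibition at least 60% with every replicate also reaching 60%; inconclusive means only one of the two criteria is met; inactive means mean below 60% and not all replicates reaching 60%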;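 further: luciferase light reporting Pax8 driven TPO promoter activity; plate controls were median of neutral control wells for no effect and mitoxantrone controls for full effect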
Glyco luc inh – N-linked glycosylation inhibition; D54 ERlucT glycosylation luciferase reporter, 24 h; percent of 100 nM tunicamycin response; reporter increase, % at 12.5 µM; actives 0.23% (n = 360,000);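 active means mean luciferase reporter signal, scaled so untreated is 0 and the glycosylation-blocking control 100, at or above a set limit in every replicate; inconclusive means mean reaches the limit but not every replicate does; inactive means mean below the limit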;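 further: luciferase carries N-glycosylation sites so blocking glycosylation raises the light; 0% = median of neutral control wells and 100% = median of 100 nM tunicamycin wells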
Env fusion inh – blocks HIV Env-driven cell-cell fusion; HeLa-JRFL Env/CEM21 cell fusion, luciferase; inhibition, % at 12.3 µM; actives 1.1% (n = 360,000); AID 651610;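 active means mean replicate inhibition score of at least 50 and every replicate individually at or above 50; inconclusive means only one of the two criteria met; inactive means mean below 50 and not all replicates reaching 50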;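 further: 0% = plate neutral controls and 100% = maraviroc near 300 nM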
EWS-Fli block – EWS/Fli transcriptional activity inhibition; actives 0.67% (n = 350,000); AID 651661; A673 NR0B1-luciferase reporter, viability-normalised; inhibition, % at 12.6 µM;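 active means mean inhibition of at least 50% after viability correction, with every replicate also passing that limit; inconclusive means mean reaches 50% but only one of two replicates passes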;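 further: firefly luciferase signal divided by Alamar Blue viability fluorescence both relative to DMSO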
FN deposit inh – fibronectin deposition inhibition | AH1F fibroblasts, Alexa488-fibronectin deposition fluorescence, overnight | inhibition, % at 12.6 µM | AID 743247 | actives 0.086% (n = 350,000);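 active means mean inhibition across replicates of 30% or more, regardless of how many single replicates reach that level; inconclusive means mean under 30% yet at least half of replicates reach 30%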;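 further: positive control wells lacked labelled fibronectin entirely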
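Assay system: AH1F fibroblasts assembling fluorescent fibronectin matrix; Amount: 10000 AH1F cells per well; Buffer or medium: DMEM, 2% serum; Probe or stimulus: Alexa488-fibronectin, 24 nM final in well; Doses: single compound dose, delivered by pin transfer; Incubation: 1 h adhesion, overnight exposure; Measured by: fluorescence 485/525 nm; Read-out: fibronectin deposition inhibition.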
Numbers without * were called inactive; ? = inconclusive; · = not tested or not shown; [ ] = dose if it differs, or a comment.

SMILES | AF4-AF9 inh | PAX8 inh HTS | Glyco luc inh | Env fusion inh | EWS-Fli block | FN deposit inh
c1ccc(N2CCN(c3ncnc4scc(-c5cccs5)c34)CC2)cc1 | · | · | -9 | 82* | · | 0
CC1=C(C(=O)Nc2ccc(CC(=O)NCc3ccccc3C)cc2)SCCO1 | -2 | 18 | 2 | -15 | 5 | 9
Cc1noc(C)c1S(=O)(=O)Nc1ccc2c(c1)C(=O)N([C@H](C)CO)C[C@@H](C)[C@@H](CN(C)C(=O)Nc1ccc3c(c1)OCO3)OCCCC[C@@H](C)O2 | 5 | · | · | 6[16.7 µM] | 8 | ·
COc1ccc(C(=O)O/N=C(\N)c2ccccc2)c(OC)c1 | -6 | 35 | -22 | -51 | 71* | -2
COc1ccccc1NC(=O)N1C[C@@H](O)COC[C@@H]2O[C@@H](CC(=O)NCCc3ccccc3)CC[C@H]21 | -13 | 9 | · | · | 2 | -9
CC(=O)O[C@H]1C(=O)[C@]2(C)[C@H]([C@H](OC(=O)c3ccccc3)[C@]3(O)C[C@H](OC(=O)[C@H](O)[C@@H](NC(=O)c4ccccc4)c4ccccc4)C(C)=C1C3(C)C)[C@]1(OC(C)=O)CO[C@@H]1C[C@@H]2O | 0 | 40 | 13 | -89 | 61* | 24
C[C@H](CO)N1C[C@H](C)[C@H](CN(C)C(=O)Nc2ccc3c(c2)OCO3)Oc2c(NC(=O)c3ccncc3)cccc2C1=O | -1 | · | · | · | -76 | ·
O=C1Nc2ccccc2C(=O)N2C[C@@H](O)C[C@H]12 | 49* | -9 | 3 | -6 | -3 | -8
CCCN(CC(=O)Nc1ccccc1C)C(=O)CCl | -1 | 61* | 0 | 24 | 40 | 20
CC1(C)CSC(=NCc2ccccc2)N1C(=O)c1cccc([N+](=O)[O-])c1 | 5 | 69* | 3 | · | -22 | 3
COc1cccc(S(=O)(=O)N[C@H]2CC[C@@H](CCNC(=O)Cc3ccncc3)O[C@H]2CO)c1 | 1 | -2 | · | -2[16.7 µM] | 2 | 6
O=S(=O)(N[C@@H]1CC[C@H](CCn2cc(-c3ccc(F)cc3)nn2)O[C@@H]1CO)c1ccccc1F | 0 | 4 | · | -17[16.7 µM] | 4 | ·
COCC(=O)N1CC2(C1)[C@H](c1ccc(-c3ccccc3)cc1)[C@H](CO)N2C(=O)COC | 3 | · | · | · | 1 | ·
C[C@@H]1CN([C@@H](C)CO)S(=O)(=O)c2ccc(C3=CCCC3)cc2O[C@@H]1CN(C)Cc1ccccc1F | 4 | 10 | · | 28[16.7 µM] | 33 | -1
C[C@@H]1CN([C@H](C)CO)C(=O)c2cc(NS(=O)(=O)c3ccc(F)cc3)ccc2O[C@@H](C)CCCCO[C@@H]1CN(C)S(=O)(=O)c1ccccc1 | -3 | 50 | · | -58[16.7 µM] | 5 | 1
COc1ccccc1S(=O)(=O)N1CC[C@@H]2[C@H](CO)Nc3ccc(-c4ccc(F)cc4)cc3[C@@H]21 | 5 | 67* | · | · | -13 | -5
C[C@@H]1CCCCO[C@H](CN(C)Cc2ccc(C(F)(F)F)cc2)[C@@H](C)CN([C@H](C)CO)C(=O)c2cc(NS(=O)(=O)c3cccs3)ccc2O1 | 0 | 24 | · | -18[16.7 µM] | 5 | ·
CC(C)n1c(O)c(N=NC(=O)C2COc3ccccc3O2)c2ccccc21 (stereo not given) | 39* | 16 | 1 | 1 | 14 | ·
CN1C(=O)c2cc(NS(C)(=O)=O)ccc2OC[C@H]2O[C@@H](CC(=O)O)CC[C@H]21 | -1 | -40 | · | · | 4 | 2
O=[N+]([O-])c1cccc(N=Nc2ccc(O)cc2O)c1 | 6 | 81* | -2 | -6 | -18 | -6
O=C(CCN1CCCCC1)N[C@H]1CC[C@H](CCn2cc(-c3ccccc3)nn2)O[C@@H]1CO | 0 | -14 | · | 77*[16.7 µM] | -1 | ·
Cc1ccc(S(=O)(=O)N(C)c2ccc(C(=O)N(C)Cc3nc4ccccc4c(=O)[nH]3)cc2)cc1 | 0 | 11 | 1 | 58* | 3 | -4
Cc1ccc(S(=O)(=O)N[C@@H]2CC[C@H](CCNC(=O)c3ccccc3F)O[C@H]2CO)cc1 | -1 | -4 | · | 66*[16.7 µM] | -4 | ·
CCc1nnc(NC(=O)c2ccc(S(=O)(=O)N3CCc4ccccc4C3)cc2)s1 | -5 | -2 | 1 | 5 | -16 | ·
O=C(c1ccccc1)N1CC2(C1)[C@H](c1ccccc1)[C@H](CO)N2CC1CC1 | -1 | -9 | · | · | -8 | ·
SMILES | AF4-AF9 inh | PAX8 inh HTS | Glyco luc inh | Env fusion inh | EWS-Fli block | FN deposit inh
CNC(=O)C[C@@H]1CC[C@H]2[C@@H](COC[C@H](O)CN2C(=O)c2ccc3c(c2)OCO3)O1 | -2 | · | · | · | · | 5
Cc1ccc(C(=O)N/C(=C\c2ccc(-c3ccc(Br)cc3)o2)C(=O)NCCCN(C)C)cc1 | 25* | 95* | -8 | -7 | 51* | -2
COc1cccc(NC(=O)N(C)C[C@H]2Oc3cc(C#Cc4ccncc4)ccc3S(=O)(=O)N([C@H](C)CO)C[C@H]2C)c1 | -1 | 66* | 3 | -10 | 6 | 3
C[C@@H]1CN([C@H](C)CO)S(=O)(=O)c2ccc(C#Cc3ccc(F)cc3)cc2O[C@H]1CN(C)S(=O)(=O)c1ccc(F)cc1 | -3 | · | · | 36[16.7 µM] | 15 | 3
Cc1ccccc1-c1cnc2c(c1)C(=O)N([C@@H](C)CO)C[C@@H](C)[C@H](CN(C)C(=O)c1cccnc1)O2 | -2 | · | · | 20[16.7 µM] | -10 | ·
CC(=O)Nc1nnc(-c2ccc(Cl)s2)o1 | 45* | -17 | 2 | 3 | -1 | -2
C[C@@H]1CN([C@H](C)CO)C(=O)c2cc(-c3cncnc3)cnc2O[C@@H]1CN(C)C(=O)Cc1ccccn1 | -4 | · | · | 21[16.7 µM] | 1 | -3
COc1ccc(NC(=O)c2cccc(NC(=O)c3ccccc3)c2)cc1 | 2 | -57 | -2 | 4 | -58 | 1
O=C(CCN1CCCCC1)N[C@@H]1CC[C@H](CCn2cc(-c3ccccc3)nn2)O[C@@H]1CO | -1 | -9 | · | -8[16.7 µM] | -2 | ·
O=C(CCl)N=c1sccn1Cc1ccc(Cl)cc1Cl | 0 | 111* | 9 | 84* | 21 | 25
CCOC(=O)c1c2c(n(Cc3ccccc3)c1C)C(=O)C(=O)c1ccccc1-2 | 5 | 125* | -23 | 78* | 69* | 30*
C[C@@H]1CN([C@@H](C)CO)C(=O)c2cc(/C=C/c3ccccc3)cnc2O[C@@H]1CN(C)C(=O)Nc1ccc(C(F)(F)F)cc1 | 1 | · | · | 24[16.7 µM] | 52* | -1
CC(C)NC(=O)N1Cc2cc(C(=O)NCC(F)(F)F)nc(-c3cccc(-c4cc5ccccc5o4)c3)c2[C@H]1CCO | 1 | 85* | · | · | · | -6
Oc1ccc(COCc2ccccc2)c2cccnc12 | 66* | · | -11 | · | · | 3
O=C(NCc1ccccc1)c1ccc(C(=O)NCc2ccccc2)cc1 | -3 | · | -3 | 82* | -14 | 0

High-throughput results: PubChem, Broad Institute
